Reference: ChEMBL document CHEMBL1131232, “New azole antifungals. 3. Synthesis and antifungal activity of 3-substituted-4(3H)-quinazolinones” (J Med Chem, 1998)
In brackets after ≈: the same amount, converted by molar mass.

Key:
Assay type in all cases: functional
[1] = In vitro antifungal activity against 6 filamentous fungi
Method in brief: (§1)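 Agar dilution on Kimmig's agar with 0.5% glycerol, using ATCC strains or clinical isolates. Drug stocks were 800 μg/mL in 50% ethanol, tested as 2-fold dilutions from 80 to 0.03 μg/mL. Inocula were 10⁵ cfu/mL. […] Geometric means took >80 as 160 and ≤0.03 as 0.03.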

[2] = In vitro for antifungal activity against 10 yeasts; method in brief: as §1
[3] = test system: Candida albicans; assay: In vivo antifungal activity against murine candidosis model after peroral administration with 1 mg/kg at various time intervals. (percent protection for 100% mortality with fluconazole-treated group.); conditions: route oral
Method in brief: (§2)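 Groups of 10 male mice were infected iv with 0.2 mL of C. albicans at 2 to 8×10^7 cfu/mL. Drug was given orally as a suspension in 1% Tween + 0.2% carboxymethylcellulose at 1, 4 and 24 h post-infection; controls got vehicle only. Survival was scored on days 3, 5, 7 and 9. Read-out was % survival on the day all untreated controls died, or on the day all mice given fluconazole at the same dose died.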

[4] = test system: Candida albicans; assay: In vivo antifungal activity against murine candidosis model after peroral administration with 1 mg/kg at various time intervals. (percent protection for 100% mortality with untreated group); conditions: route oral; method in brief: as §2
[5] = test system: Candida albicans; assay: In vivo antifungal activity against murine candidosis model after peroral administration with 2.5 mg/kg at various time intervals. (percent protection for 100% mortality with fluconazole-treated group.); conditions: route oral; method in brief: as §2
[6] = test system: Candida albicans; assay: In vivo antifungal activity against murine candidosis model after peroral administration with 2.5 mg/kg at various time intervals. (percent protection for 100% mortality with untreated group); conditions: route oral; method in brief: as §2
[7] = test system: Candida albicans; assay: In vivo antifungal activity against murine candidosis model after peroral administration with 0.5 mg/kg at various time intervals. (percent protection for 100% mortality with fluconazole-treated group.); conditions: route oral; method in brief: as §2
[8] = test system: Candida albicans; assay: In vivo antifungal activity against murine candidosis model after peroral administration with 0.5 mg/kg at various time intervals. (percent protection for 100% mortality with untreated group); conditions: route oral; method in brief: as §2

Structure (SMILES)	MIC ([1]; read-out: MIC)	MIC ([2]; read-out: MIC)	Protection [3]	Protection [4]	Protection [5]	Protection [6]	Protection [7]	Protection [8]	MIC [1]	MIC [2]
C[C@@H](n1cnc2cc(C(N)=O)ccc2c1=O)[C@](O)(Cn1cncn1)c1ccc(F)cc1F	> 80 µg/mL	25 µg/mL (≈ 56.8 µM)	–	–	–	–	–	–	–	–
Cc1cccc2ncn([C@H](C)[C@](O)(Cn3cncn3)c3ccc(F)cc3F)c(=O)c12	40 µg/mL (≈ 97.2 µM)	2.6 µg/mL (≈ 6.32 µM)	0%	0%	–	–	–	–	–	–
C[C@@H](NC(=O)c1ccc(Cl)cc1NC=O)[C@](O)(Cn1cncn1)c1ccc(F)cc1F	0.9 µg/mL (≈ 2 µM)	0.3 µg/mL (≈ 0.667 µM)	–	–	0%	0%	–	–	–	–
C[C@@H](NC(=O)c1ccc(Cl)cc1N)[C@](O)(Cn1cncn1)c1ccc(F)cc1F	8.9 µg/mL (≈ 21.1 µM)	3.7 µg/mL (≈ 8.77 µM)	–	–	0%	20%	–	–	–	–
C[C@@H](n1cnc2cc(NN)ccc2c1=O)[C@](O)(Cn1cncn1)c1ccc(F)cc1F	> 80 µg/mL	15 µg/mL (≈ 35.1 µM)	–	–	–	–	–	–	–	–
C[C@@H](n1cnc2cc(C#N)ccc2c1=O)[C@](O)(Cn1cncn1)c1ccc(F)cc1F	3.5 µg/mL (≈ 8.29 µM)	0.8 µg/mL (≈ 1.89 µM)	0%	10%	–	–	–	–	–	–
C[C@@H](n1cnc2cccc(Cl)c2c1=O)[C@](O)(Cn1cncn1)c1ccc(F)cc1F	71 µg/mL (≈ 164 µM)	3.1 µg/mL (≈ 7.18 µM)	0%	0%	–	–	–	–	–	–
C[C@@H](n1cnc2cc(Sc3ccccc3)ccc2c1=O)[C@](O)(Cn1cncn1)c1ccc(F)cc1F	2 µg/mL (≈ 3.96 µM)	0.7 µg/mL (≈ 1.38 µM)	–	–	–	–	0%	0%	–	–
C[C@@H](n1cnc2cc(NCc3ccccc3)ccc2c1=O)[C@](O)(Cn1cncn1)c1ccc(F)cc1F	11 µg/mL (≈ 21.9 µM)	1.2 µg/mL (≈ 2.39 µM)	–	–	–	–	0%	40%	–	–
C[C@@H](n1cnc2cc(C(F)(F)F)ccc2c1=O)[C@](O)(Cn1cncn1)c1ccc(F)cc1F	2.2 µg/mL (≈ 4.73 µM)	0.7 µg/mL (≈ 1.5 µM)	–	–	–	–	60%	100%	–	–
C[C@@H](n1cnc2cc(N3CCOCC3)ccc2c1=O)[C@](O)(Cn1cncn1)c1ccc(F)cc1F	35 µg/mL (≈ 72.5 µM)	1.9 µg/mL (≈ 3.94 µM)	–	–	–	–	0%	20%	–	–
Cc1nc2cc(Cl)ccc2c(=O)n1[C@H](C)[C@](O)(Cn1cncn1)c1ccc(F)cc1F	36 µg/mL (≈ 80.7 µM)	6.6 µg/mL (≈ 14.8 µM)	–	–	–	–	–	–	–	–
C[C@@H](n1cnc2cc(C(=N)NS(N)(=O)=O)ccc2c1=O)[C@](O)(Cn1cncn1)c1ccc(F)cc1F	> 80 µg/mL	40 µg/mL (≈ 77.1 µM)	–	–	–	–	0%	0%	–	–
C[C@@H](N1CNc2cc(Cl)ccc2C1=O)[C@](O)(Cn1cncn1)c1ccc(F)cc1F	2.8 µg/mL (≈ 6.45 µM)	0.8 µg/mL (≈ 1.84 µM)	–	–	0%	30%	–	–	–	–
C[C@@H](n1cnc2ccc(F)cc2c1=O)[C@](O)(Cn1cncn1)c1ccc(F)cc1F	> 80 µg/mL	2.4 µg/mL (≈ 5.78 µM)	0%	0%	–	–	–	–	–	–
C[C@@H](n1cnc2cc(F)c(F)cc2c1=O)[C@](O)(Cn1cncn1)c1ccc(F)cc1F	70 µg/mL (≈ 162 µM)	1.7 µg/mL (≈ 3.92 µM)	0%	10%	–	–	–	–	–	–
C[C@@H](n1cnc2cc(N(C)C)c(F)cc2c1=O)[C@](O)(Cn1cncn1)c1ccc(F)cc1F	22 µg/mL (≈ 48 µM)	1.4 µg/mL (≈ 3.05 µM)	0%	0%	–	–	–	–	–	–
C[C@@H](n1cnc2cc(-n3cncn3)ccc2c1=O)[C@](O)(Cn1cncn1)c1ccc(F)cc1F	80 µg/mL (≈ 172 µM)	6.6 µg/mL (≈ 14.2 µM)	–	–	–	–	<50%	70%	–	–
CCC(CC)n1ncn(-c2ccc(N3CCN(c4ccc5ncn([C@H](C)[C@](O)(Cn6cncn6)c6ccc(F)cc6F)c(=O)c5c4)CC3)cc2)c1=O	28 µg/mL (≈ 39.4 µM)	3.7 µg/mL (≈ 5.21 µM)	–	–	–	–	0%	0%	–	–
C[C@@H](n1cnc2cc(Oc3ccc(Cl)cc3)ccc2c1=O)[C@](O)(Cn1cncn1)c1ccc(F)cc1F	7.1 µg/mL (≈ 13.6 µM)	0.7 µg/mL (≈ 1.34 µM)	–	–	–	–	80%	100%	–	–
C[C@@H](n1cnc2cc(N3CCN(C)CC3)ccc2c1=O)[C@](O)(Cn1cncn1)c1ccc(F)cc1F	> 80 µg/mL	19 µg/mL (≈ 38.3 µM)	–	–	–	–	0%	20%	–	–
C[C@@H](n1cnc2ccc(Br)cc2c1=O)[C@](O)(Cn1cncn1)c1ccc(F)cc1F	45 µg/mL (≈ 94.5 µM)	1.6 µg/mL (≈ 3.36 µM)	0%	100%	–	–	–	–	–	–
C[C@@H](n1cnc2cc(OCC(F)(F)F)ccc2c1=O)[C@](O)(Cn1cncn1)c1ccc(F)cc1F	15 µg/mL (≈ 30.3 µM)	1 µg/mL (≈ 2.02 µM)	–	–	–	–	100%	100%	–	–
C[C@@H](n1cnc2cc(N)c(F)cc2c1=O)[C@](O)(Cn1cncn1)c1ccc(F)cc1F	50 µg/mL (≈ 116 µM)	8.7 µg/mL (≈ 20.2 µM)	–	–	–	–	–	–	–	–

Structure (SMILES)	MIC ([1]; read-out: MIC)	MIC ([2]; read-out: MIC)	Protection [3]	Protection [4]	Protection [5]	Protection [6]	Protection [7]	Protection [8]	MIC [1]	MIC [2]
C[C@@H](n1cnc2cccc(F)c2c1=O)[C@](O)(Cn1cncn1)c1ccc(F)cc1F	57 µg/mL (≈ 137 µM)	4.3 µg/mL (≈ 10.4 µM)	0%	0%	–	–	–	–	–	–
C[C@@H](n1cnc2cc(-n3ncnn3)ccc2c1=O)[C@](O)(Cn1cncn1)c1ccc(F)cc1F	57 µg/mL (≈ 122 µM)	1.5 µg/mL (≈ 3.22 µM)	–	–	–	–	–	–	–	–
C[C@@H](n1cnc2cc(OCC(F)F)ccc2c1=O)[C@](O)(Cn1cncn1)c1ccc(F)cc1F	25 µg/mL (≈ 52.4 µM)	1.4 µg/mL (≈ 2.93 µM)	–	–	–	–	0%	100%	–	–
C[C@@H](n1cnc2cc(OCC(F)(F)C(F)F)ccc2c1=O)[C@](O)(Cn1cncn1)c1ccc(F)cc1F	18 µg/mL (≈ 34.1 µM)	0.4 µg/mL (≈ 0.758 µM)	–	–	–	–	100%	100%	–	–
C[C@@H](n1cnc2ccccc2c1=O)[C@](O)(Cn1cncn1)c1ccc(F)cc1F	8.9 µg/mL (≈ 22.4 µM)	1.2 µg/mL (≈ 3.02 µM)	0%	10%	–	–	–	–	–	–
CSc1ccc2c(=O)n([C@H](C)[C@](O)(Cn3cncn3)c3ccc(F)cc3F)cnc2c1	3.8 µg/mL (≈ 8.57 µM)	0.5 µg/mL (≈ 1.13 µM)	–	–	–	–	40%	100%	–	–
C[C@@H](n1cnc2cc(N3CCN(c4ccc(Cl)cc4)CC3)ccc2c1=O)[C@](O)(Cn1cncn1)c1ccc(F)cc1F	2.8 µg/mL (≈ 4.73 µM)	0.2 µg/mL (≈ 0.338 µM)	–	–	–	–	0%	60%	–	–
C[C@@H](n1cnc2cc(OCCF)ccc2c1=O)[C@](O)(Cn1cncn1)c1ccc(F)cc1F	28 µg/mL (≈ 60.9 µM)	1.4 µg/mL (≈ 3.05 µM)	–	–	–	–	0%	0%	–	–
Cc1cc(Br)c2ncn([C@H](C)[C@](O)(Cn3cncn3)c3ccc(F)cc3F)c(=O)c2c1	> 80 µg/mL	2.1 µg/mL (≈ 4.28 µM)	0%	0%	–	–	–	–	–	–
Cc1cccc2c(=O)n([C@H](C)[C@](O)(Cn3cncn3)c3ccc(F)cc3F)cnc12	80 µg/mL (≈ 194 µM)	2.3 µg/mL (≈ 5.59 µM)	0%	10%	–	–	–	–	–	–
Cc1cc(C)c2ncn([C@H](C)[C@](O)(Cn3cncn3)c3ccc(F)cc3F)c(=O)c2c1	> 80 µg/mL	3.8 µg/mL (≈ 8.93 µM)	0%	0%	–	–	–	–	–	–
CC[C@H]([C@H](C)O)n1ncn(-c2ccc(N3CCN(c4ccc5c(=O)n([C@H](C)[C@](O)(Cn6cncn6)c6ccc(F)cc6F)cnc5c4)CC3)cc2)c1=O	> 80 µg/mL	32 µg/mL (≈ 44 µM)	–	–	–	–	–	–	–	–
C[C@@H](n1cnc2c(Cl)cc(Cl)cc2c1=O)[C@](O)(Cn1cncn1)c1ccc(F)cc1F	> 80 µg/mL	1.7 µg/mL (≈ 3.65 µM)	0%	100%	–	–	–	–	–	–
C[C@@H](n1cnc2c(Br)cc(Br)cc2c1=O)[C@](O)(Cn1cncn1)c1ccc(F)cc1F	> 80 µg/mL	2.6 µg/mL (≈ 4.68 µM)	0%	10%	–	–	–	–	–	–
Cc1ccc2ncn([C@H](C)[C@](O)(Cn3cncn3)c3ccc(F)cc3F)c(=O)c2c1	45 µg/mL (≈ 109 µM)	1.4 µg/mL (≈ 3.4 µM)	0%	40%	–	–	–	–	–	–
C[C@@H](n1cnc2cc(S(=O)(=O)c3ccccc3)ccc2c1=O)[C@](O)(Cn1cncn1)c1ccc(F)cc1F	8.7 µg/mL (≈ 16.2 µM)	1.2 µg/mL (≈ 2.23 µM)	–	–	–	–	0%	0%	–	–
C[C@@H](n1cnc2ccc(Cl)cc2c1=O)[C@](O)(Cn1cncn1)c1ccc(F)cc1F	50 µg/mL (≈ 116 µM)	1 µg/mL (≈ 2.32 µM)	0%	40%	–	–	–	–	–	–
C[C@@H](n1cnc2cc3ccccc3cc2c1=O)[C@](O)(Cn1cncn1)c1ccc(F)cc1F	45 µg/mL (≈ 101 µM)	0.4 µg/mL (≈ 0.894 µM)	0%	30%	–	–	–	–	–	–
C[C@@H](n1cnc2cc(N3CCN(c4ccc([N+](=O)[O-])cc4)CC3)ccc2c1=O)[C@](O)(Cn1cncn1)c1ccc(F)cc1F	> 80 µg/mL	7.9 µg/mL (≈ 13.1 µM)	–	–	–	–	–	–	–	–
C[C@@H](n1cnc2cc(N3CCOC3=O)ccc2c1=O)[C@](O)(Cn1cncn1)c1ccc(F)cc1F	80 µg/mL (≈ 166 µM)	8.7 µg/mL (≈ 18 µM)	–	–	–	–	–	–	–	–
C[C@@H](n1cnc2cc(S(C)(=O)=O)ccc2c1=O)[C@](O)(Cn1cncn1)c1ccc(F)cc1F	> 80 µg/mL	11 µg/mL (≈ 23.1 µM)	–	–	–	–	80%	100%	–	–
C[C@@H](n1cnc2cc(NC(=O)C(F)(F)F)c(F)cc2c1=O)[C@](O)(Cn1cncn1)c1ccc(F)cc1F	80 µg/mL (≈ 152 µM)	8.1 µg/mL (≈ 15.4 µM)	–	–	–	–	–	–	–	–
C[C@@H](n1cnc2cc(Cl)ccc2c1=O)[C@](O)(Cn1cncn1)c1ccc(F)cc1F (stereo in doubt; 75) [ALBACONAZOLE]	–	–	–	–	–	–	–	–	33 µg/mL (≈ 76.4 µM)	1 µg/mL (≈ 2.32 µM)
